Test results: ChEMBL document CHEMBL1129298, “Nonpeptide angiotensin II receptor antagonists: synthesis, biological activities, and structure-activity relationships of imidazole-5-carboxylic acids bearing alkyl, alkenyl, and hydroxyalkyl substituents at the 4-position and their related compounds” (J Med Chem, 1996)
“And” between values parts separate entries of the source, which are not always exact repeats. Equal entries are not always repeated. Blank lines part the entries; values can stand above or below the compound they belong to.

Assays:
[1] = test system: Rattus norvegicus; test: Inhibitory activity against AII-Induced Pressor response at 1 mg/kg at 6 hour; assay type: functional; settings: for inhibition in vivo at 1 mg/kg: Rattus norvegicus, 6 h
Summary of the method: (§1)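 Male Wistar-Imamichi rats (300–400 g) cannulated under pentobarbital (50 mg/kg ip), fasted 24 h, tested conscious the next day. AII 50 ng/kg iv was repeated until constant, then compound in 50% aqueous DMF given orally. AII was repeated over 8 h, and mean blood pressure response inhibition (%) was recorded at 1, 3, 6 h. n = 3–5.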

[2] = test system: Rattus norvegicus; test: Inhibitory activity against AII-Induced Pressor response at 1 mg/kg at 1 hr; assay type: functional; summary of the method: as §1
[3] = test system: Rattus norvegicus; test: Inhibitory activity against AII-Induced Pressor response at 1 mg/kg at 3 hour; assay type: functional; settings: for inhibition in vivo at 1 mg/kg: Rattus norvegicus, 3 h; summary of the method: as §1
[4] = target: Angiotensin II receptor (Rattus norvegicus) (UniProt P29089+P25095+P35351); test: In vivo inhibitory activity against angiotensin II induced pressor response in anesthetized normotensive rats; assay type: functional, organism-based
Summary of the method: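 Male Wistar-Imamichi rats (300–400 g) under inactin (100 mg/kg ip), with femoral arterial and venous cannulae. AII 50 ng/kg iv every 10 min until responses were constant. Compound in DMSO was then given iv and AII re-injected 2 min later.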

[5] = target: T1, Type-1 angiotensin II receptor (Bos taurus, UniProt P25104); test: In vitro for inhibition of [125I]-angiotensin II (0.1 nM) binding to angiotensin II receptor type 1 in membrane fractions of bovine adrenal cortex; assay type: tissue-based
T1 sequence (P25104 whole entry): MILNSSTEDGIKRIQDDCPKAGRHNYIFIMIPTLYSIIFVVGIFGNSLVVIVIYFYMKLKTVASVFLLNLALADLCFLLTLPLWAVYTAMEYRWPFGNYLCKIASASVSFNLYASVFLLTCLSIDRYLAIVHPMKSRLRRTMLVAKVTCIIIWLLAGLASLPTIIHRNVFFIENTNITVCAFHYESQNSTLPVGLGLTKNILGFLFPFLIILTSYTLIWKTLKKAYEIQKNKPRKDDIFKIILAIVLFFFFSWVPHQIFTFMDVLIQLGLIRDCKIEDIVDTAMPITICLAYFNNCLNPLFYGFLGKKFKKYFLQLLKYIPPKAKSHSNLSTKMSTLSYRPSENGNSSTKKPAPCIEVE

[6] = test system: Rattus norvegicus; test: Inhibitory activity against AII-Induced Pressor response at 10 mg/Kg at 3 hour; assay type: functional; summary of the method: as §1
[7] = test system: Rattus norvegicus; test: Inhibitory activity against AII-Induced Pressor response at 3 mg/Kg at 1 hr; assay type: functional; summary of the method: as §1
[8] = test system: Rattus norvegicus; test: Inhibitory activity against AII-Induced Pressor response at 3 mg/Kg at 3 hour; assay type: functional; summary of the method: as §1
[9] = test system: Rattus norvegicus; test: Inhibitory activity against AII-Induced Pressor response at 3 mg/Kg at 6 hour; assay type: functional; summary of the method: as §1
[10] = test system: Rattus norvegicus; test: Inhibitory activity against AII-Induced Pressor response at 10 mg/Kg at 1 hr; assay type: functional; summary of the method: as §1
[11] = test system: Rattus norvegicus; test: Inhibitory activity against AII-Induced Pressor response at 10 mg/Kg at 6 hour; assay type: functional; summary of the method: as §1
[12] = test system: Rattus norvegicus; test: Inhibitory activity against AII-Induced Pressor response at 0.3 mg/Kg at 1 hr; assay type: functional; summary of the method: as §1
[13] = test system: Rattus norvegicus; test: Inhibitory activity against AII-Induced Pressor response at 0.3 mg/Kg at 3 hr; assay type: functional; summary of the method: as §1
[14] = test system: Rattus norvegicus; test: Inhibitory activity against AII-Induced Pressor response at 1 mg/Kg at 3 hour; assay type: functional; summary of the method: as §1
[15] = test system: Rattus norvegicus; test: Inhibitory activity against AII-Induced Pressor response at 1 mg/Kg at 1 hr; assay type: functional; summary of the method: as §1
[16] = test system: Rattus norvegicus; test: Inhibitory activity against AII-Induced Pressor response at 1 mg/Kg at 6 hour; assay type: functional; summary of the method: as §1

SMILES: CCCc1nc(C(C)(C)O)c(C(=O)OCOC(=O)OC(C)C)n1Cc1ccc(-c2ccccc2C(=O)O)cc1
- inhibition in vivo at 1 mg/kg [1]: 71%
- inhibition in vivo at 1 mg/kg [2]: 71%
- inhibition in vivo at 1 mg/kg [3]: 71%

- ID50 [4]: 1.5 mg/kg
SMILES: CCCc1nc(CO)c(C(=O)OCC)n1Cc1ccc(-c2ccccc2C(=O)O)cc1

- ID50 [4]: 8.2 mg/kg
- IC50 [5]: 45000 nM
SMILES: CCCc1nc(C(=O)O)cn1Cc1ccc(-c2ccccc2C(=O)O)cc1

- IC50 [5]: 4.9 nM
SMILES: CCCc1nc(C(C)O)c(C(=O)O)n1Cc1ccc(-c2ccccc2-c2nnn[nH]2)cc1 (stereo not given)

SMILES: CCCc1nc(C(C)(C)O)c(C(=O)OCc2oc(=O)oc2C)n1Cc1ccc(-c2ccccc2C(=O)O)cc1
- inhibition in vivo at 1 mg/kg [1]: 70%
- inhibition in vivo at 1 mg/kg [2]: 72%
- inhibition in vivo at 1 mg/kg [3]: 70%

- ID50 [4]: 0.031 mg/kg
SMILES: CCCc1nc(C(=O)O)c(C(=O)O)n1Cc1ccc(-c2ccccc2-c2nn[nH]n2)cc1

- ID50 [4]: 0.014 mg/kg
SMILES: CCCc1nc(C(C)C)c(C(=O)O)n1Cc1ccc(-c2ccccc2-c2nn[nH]n2)cc1

- ID50 [4]: 1.2 mg/kg
- IC50 [5]: 600 nM
SMILES: CCCc1nc(C(C)(C)O)c(C(=O)OCC)n1Cc1ccc(-c2ccccc2C(=O)O)cc1
- inhibition in vivo at 10 mg/kg [6]: 70%
- inhibition in vivo at 3 mg/kg [7]: 26%
- inhibition in vivo at 3 mg/kg [8]: 28%
- inhibition in vivo at 3 mg/kg [9]: 25%
- inhibition in vivo at 10 mg/kg [10]: 40%
- inhibition in vivo at 10 mg/kg [11]: 75%

- IC50 [5]: 9.5 nM
SMILES: CCCCc1nc(C(C)(C)O)c(C(=O)O)n1Cc1ccc(-c2ccccc2-c2nnn[nH]2)cc1

- IC50 [5]: 46 nM
SMILES: CCCc1nc(C(C)C)c(C(=O)O)n1Cc1ccc(-c2ccccc2-c2nnn[nH]2)cc1

- ID50 [4]: 8.8 mg/kg
SMILES: CCCc1nc(C(=O)O)c(CO)n1Cc1ccc(-c2ccccc2C(=O)O)cc1

- ID50 [4]: 0.27 mg/kg
- IC50 [5]: 100 nM
SMILES: CCCc1nc(CC)c(C(=O)O)n1Cc1ccc(-c2ccccc2C(=O)O)cc1

- IC50 [5]: 5.3 nM
SMILES: CCc1nc(C(C)(C)O)c(C(=O)O)n1Cc1ccc(-c2ccccc2-c2nnn[nH]2)cc1

- IC50 [5]: 200 nM
SMILES: CCCc1nc(C(C)(C)O)c(C(=O)OCC)n1Cc1ccc(-c2ccccc2-c2nnn[nH]2)cc1

- ID50 [4]: 0.056 mg/kg
- IC50 [5]: 28 nM
SMILES: CCCc1nc(C(C)(C)O)c(C(=O)O)n1Cc1ccc(-c2ccccc2C(=O)O)cc1
- inhibition in vivo at 10 mg/kg [6]: 70%
- inhibition in vivo at 3 mg/kg [7]: 78%
- inhibition in vivo at 1 mg/kg [1]: 12%
- inhibition in vivo at 3 mg/kg [8]: 67%
- inhibition in vivo at 3 mg/kg [9]: 48%
- inhibition in vivo at 1 mg/kg [2]: 50%
- inhibition in vivo at 10 mg/kg [10]: 88%
- inhibition in vivo at 10 mg/kg [11]: 56%
- inhibition in vivo at 1 mg/kg [3]: 42%

- ID50 [4]: 0.22 mg/kg
- IC50 [5]: 60 nM
SMILES: CCCc1ncc(C(=O)O)n1Cc1ccc(-c2ccccc2C(=O)O)cc1

- ID50 [4]: 0.069 mg/kg
SMILES: CCCc1nc(CO)c(C(=O)O)n1Cc1ccc(-c2ccccc2C(=O)O)cc1

- IC50 [5]: 12 nM
SMILES: CCCc1nc(CC)c(C(=O)O)n1Cc1ccc(-c2ccccc2-c2nnn[nH]2)cc1

- ID50 [4]: 0.028 mg/kg
- IC50 [5]: 11 nM
SMILES: CCCc1nc(C)c(C(=O)O)n1Cc1ccc(-c2ccccc2-c2nn[nH]n2)cc1

- ID50 [4]: 2.3 mg/kg
SMILES: CCCCc1nc(Cl)c(CO)n1Cc1ccc(-c2ccccc2C(=O)O)cc1

SMILES: CCCc1nc(C(C)(C)O)c(C(=O)OCOC(=O)C(C)(C)C)n1Cc1ccc(-c2ccccc2C(=O)O)cc1
- inhibition in vivo at 0.3 mg/kg [12]: 43%
- inhibition in vivo at 3 mg/kg [7]: 85%
- inhibition in vivo at 0.3 mg/kg [13]: 32%
- inhibition in vivo at 1 mg/kg [1]: 75%
- Inhibition ([1]; dose 3 mg/kg, in the assay text read “3 mg/kg” for “1 mg/kg”): 87%
- inhibition in vivo at 1 mg/kg [2]: 52%
- Inhibition ([3]; 1 mg/kg): 61% and 85%

- ID50 [4]: 0.21 mg/kg
SMILES: CCCCc1nc(Cl)c(C(=O)O)n1Cc1ccc(-c2ccccc2C(=O)O)cc1

- ID50 [4]: 0.066 mg/kg
- IC50 [5]: 30 nM
SMILES: CCCCc1nc(C(C)(C)O)c(C(=O)O)n1Cc1ccc(-c2ccccc2C(=O)O)cc1

- ID50 [4]: 0.3 mg/kg
SMILES: CCCCc1nc(Cl)c(CO)n1Cc1ccc(-c2ccccc2-c2nnn[nH]2)cc1 [LOSARTAN]
- inhibition in vivo at 10 mg/kg [6]: 77%
- inhibition in vivo at 3 mg/kg [7]: 38%
- inhibition in vivo at 1 mg/kg [14]: 12%
- inhibition in vivo at 3 mg/kg [8]: 35%
- inhibition in vivo at 1 mg/kg [15]: 12%
- inhibition in vivo at 3 mg/kg [9]: 65%
- inhibition in vivo at 10 mg/kg [10]: 69%
- inhibition in vivo at 1 mg/kg [16]: 32%
- inhibition in vivo at 10 mg/kg [11]: 85%
